Active and inactive are the calls of the source. No cut-off for these calls is given here.
Key:
BT-549 [1] = assay: Effect on epithelial-mesenchymal transition in human BT549 cells assessed as ratio of E-cadherin to beta-actin level at 5 uM by Western blot analysis (reference value: 1); assay type: functional
MCF7 [2] = assay: Down regulation of Nanog expression in human MCF7 cells at 5 uM by Western blot analysis; assay type: functional
Procedure, shortened: (§1)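 MCF-7 cells were treated and lysates probed by Western blot for CSC-related markers, with β-actin as loading control. Band densitometry was normalized to DMSO-treated samples.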

MCF7 [3] = assay: Inhibition of mammosphere formation in human MCF7 cells at 2 uM after 7 days by microscopic method; assay type: functional, cell-based
Procedure, shortened: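 MCF-7 cells were grown under mammosphere-forming conditions with compound. Spheres 60 μm or larger were counted for quantitation.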

MCF7 [4] = assay: Inhibition of mammosphere formation in human MCF7 cells assessed as ratio of KLF4 to beta actin level at 5 uM by Western blot analysis (Rvb= 1); assay type: functional
Procedure, shortened: (§2)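 Post-treatment cell lysates were probed by Western blot for CSC markers, with β-actin as the loading control. Band densitometry was normalized to DMSO-treated samples.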

BT-549 [5] = assay: Induction of apoptosis in nuclear fractions of human BT549 cells assessed as ratio of cleaved PARP to beta-actin level at 5 uM by western blot analysis (reference value: 1); assay type: functional
MDA-MB-231 [6] = assay: Induction of apoptosis in human MDA-MB-231 cells assessed as ratio of cleaved caspase-9 to beta-actin level at 5 uM by western blot analysis (reference value: 1); assay type: functional
MCF7 [7] = assay: Induction of apoptosis in human MCF7 cells assessed as ratio of cleaved caspase-8 to beta-actin level at 5 uM by western blot analysis (reference value: 1); assay type: functional
MCF7 [8] = assay: Inhibition of mammosphere formation in human MCF7 cells assessed as ratio of Oct4A to beta actin level at 5 uM by Western blot analysis (Rvb= 1); assay type: functional; procedure, shortened: as §2
BT-549 [9] = assay: Inhibition of mammosphere formation in human BT549 cells assessed as ratio of KLF4 to beta actin level at 5 uM by Western blot analysis (Rvb= 1); assay type: functional
BT-549 [10] = assay: Effect on beta-catenin translocation in cytosolic fraction of human BT549 cells assessed as ratio of beta-catenin to beta-actin level at 5 uM by Western blot analysis (reference value: 1); assay type: functional
MCF7 [11] = assay: Inhibition of colony formation in human MCF7 cells at 5 uM supplemented with fresh medium containing compound every 3 to 4 days for 7 days by crystal violet staining based adherent cell colony-forming assay; assay type: functional
Procedure, shortened: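 MCF-7 cells were plated for adherent colony formation and treated for 7 days. Colonies were counted at the end of treatment and normalized to untreated samples.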

MDA-MB-231 [12] = assay: Cytotoxicity against human MDA-MB-231 cells assessed as reduction in cell viability by MTT assay; assay type: functional, cell-based
MDA-MB-231 [13] = assay: Effect on beta-catenin translocation in nuclear fraction of human MDA-MB-231 cells assessed as ratio of beta-catenin to beta-actin level at 5 uM by Western blot analysis (reference value: 1); assay type: functional
BT-549 [14] = assay: Induction of apoptosis in human BT549 cells assessed as ratio of cleaved caspase-8 to beta-actin level at 5 uM by western blot analysis (reference value: 1); assay type: functional
BT-549 [15] = assay: Induction of apoptosis in nuclear fractions of human BT549 cells assessed as ratio of PARP to beta-actin level at 5 uM by western blot analysis (reference value: 1); assay type: functional
MCF7 [16] = assay: Down regulation of Sox-2 expression in human MCF7 cells at 5 uM by Western blot analysis; assay type: functional; procedure, shortened: as §1
MCF-10A = assay: Induction of apoptosis in human MCF10A cells assessed as ratio of cleaved caspase-9 to beta-actin level at 5 uM by western blot analysis (reference value: 1); assay type: cell-based
MDA-MB-231 [17] = assay: Effect on epithelial-mesenchymal transition in human MDA-MB-231 cells assessed as ratio of slug to beta-actin level at 5 uM by Western blot analysis (reference value: 1); assay type: functional
MDA-MB-231 [18] = assay: Effect on epithelial-mesenchymal transition in human MDA-MB-231 cells assessed as ratio of E-cadherin to beta-actin level at 5 uM by Western blot analysis (reference value: 1); assay type: functional
BT-549 [19] = assay: Effect on epithelial-mesenchymal transition in human BT549 cells assessed as ratio of vimentin to beta-actin level at 5 uM by Western blot analysis (reference value: 1); assay type: functional
MDA-MB-231 [20] = assay: Induction of apoptosis in human MDA-MB-231 cells assessed as ratio of cleaved caspase-3 to beta-actin level at 5 uM by western blot analysis (reference value: 1); assay type: functional
BT-549 [21] = assay: Induction of apoptosis in human BT549 cells assessed as ratio of cleaved caspase-9 to beta-actin level at 5 uM by western blot analysis (reference value: 1); assay type: functional
MCF7 [22] = assay: Cytotoxicity against human MCF7 cells assessed as reduction in cell viability at 5 uM by MTT assay; assay type: functional
MDA-MB-231 [23] = assay: Cytotoxicity against human MDA-MB-231 cells assessed as reduction in cell viability at 5 uM by MTT assay; assay type: functional
MCF7 [24] = assay: Inhibition of mammosphere formation in human MCF7 cells assessed as ratio of Nanog to beta actin level at 5 uM by Western blot analysis (Rvb= 1); assay type: functional; procedure, shortened: as §2
MCF7 [25] = assay: Down regulation of c-Myc expression in human MCF7 cells at 5 uM by Western blot analysis; assay type: functional; procedure, shortened: as §1
MDA-MB-231 [26] = assay: Anti-migratory activity against human MDA-MB-231 cells assessed as reduction in wound closure at 2 uM up to 24 hrs by wound-healing assay; assay type: functional, cell-based
Procedure, shortened: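 MDA-MB-231 monolayer was scratched to make a wound gap. Cells were treated alongside a DMSO vehicle control, and migration into the gap was imaged at 24 h.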

MCF7 [27] = assay: Inhibition of mammosphere formation in human MCF7 cells assessed as ratio of Sox2 to beta actin level at 5 uM by Western blot analysis (Rvb= 1); assay type: functional; procedure, shortened: as §2
MDA-MB-231 [28] = assay: Down regulation of KLF4 expression in human MDA-MB-231 cells at 5 uM by Western blot analysis; assay type: functional
BT-549 [29] = assay: Inhibition of mammosphere formation in human BT549 cells assessed as ratio of C-Myc to beta actin level at 5 uM by Western blot analysis (Rvb= 1); assay type: functional
MDA-MB-231 [30] = assay: Induction of apoptosis in nuclear fractions of human MDA-MB-231 cells assessed as ratio of PARP to beta-actin level at 5 uM by western blot analysis (reference value: 1); assay type: functional
MDA-MB-231 [31] = assay: Induction of apoptosis in nuclear fractions of human MDA-MB-231 cells assessed as ratio of cleaved PARP to beta-actin level at 5 uM by western blot analysis (reference value: 1); assay type: functional
MCF7 [32] = assay: Induction of apoptosis in human MCF7 cells assessed as ratio of cleaved caspase-9 to beta-actin level at 5 uM by western blot analysis (reference value: 1); assay type: functional
MCF7 [33] = assay: Induction of apoptosis in human MCF7 cells assessed as ratio of cleaved caspase-3 to beta-actin level at 5 uM by western blot analysis (reference value: 1); assay type: functional
MDA-MB-231 [34] = assay: Inhibition of mammosphere formation in human MDA-MB-231 cells assessed as ratio of C-Myc to beta actin level at 5 uM by Western blot analysis (Rvb= 1); assay type: functional; procedure, shortened: as §2
BT-549 [35] = assay: Induction of apoptosis in human BT549 cells assessed as ratio of cleaved caspase-3 to beta-actin level at 5 uM by western blot analysis (reference value: 1); assay type: functional

Q: Which results are given for `C=C(c1ccc(C(=O)NCCN2CCCC2)cc1)c1cc2c(cc1C)C(C)(C)CCC2(C)C`?
A: Ratio (BT-549 [1]): 6.3; Activity (MCF7 [2]): 20%; inhibition (MCF7 [3]): Active; Ratio (MCF7 [4]): 0.7; Ratio (BT-549 [5]): 2.5; Ratio (MDA-MB-231 [6]): 1.7; Ratio (MCF7 [7]): 1; Ratio (MCF7 [8]): 1.1; Ratio (BT-549 [9]): 0.8; Ratio (BT-549 [10]): 2.4; inhibition (INH) (MCF7 [11]): 80%; EC50 (MDA-MB-231 [12]): < 10 µM; Ratio (MDA-MB-231 [13]): 0.4; Ratio (BT-549 [14]): 1; Ratio (BT-549 [15]): 0.9; Activity (MCF7 [16]): 60%; Ratio (MCF-10A): 1; Ratio (MDA-MB-231 [17]): 1; Ratio (MDA-MB-231 [18]): 6.2; Ratio (BT-549 [19]): 1; Ratio (MDA-MB-231 [20]): 3.4; Ratio (BT-549 [21]): 2.1; Activity (MCF7 [22]): 40%; Activity (MDA-MB-231 [23]): 60%; Ratio (MCF7 [24]): 0.8; Activity (MCF7 [25]): 10 - 30%; Activity (MDA-MB-231 [26]): Active; Ratio (MCF7 [27]): 0.4; Activity (MDA-MB-231 [28]): 50%; Ratio (BT-549 [29]): 0.8; Ratio (MDA-MB-231 [30]): 0.9; Ratio (MDA-MB-231 [31]): 1.5; Ratio (MCF7 [32]): 1.2; Ratio (MCF7 [33]): 1; Ratio (MDA-MB-231 [34]): 1.1; Ratio (BT-549 [35]): 2.1

From ChEMBL document CHEMBL4184106, “Discovering alkylamide derivatives of bexarotene as new therapeutic agents against triple-negative breast cancer” (Bioorg Med Chem Lett, 2018)
